The subject of data set [1] is Human alphaherpesvirus 3. Kind of data set: Antiviral activity against thymidine kinase expressing Varicella-Zoster virus Oka in HEL cells assessed as inhibition of viral cytopathicity. The note with it: Human alphaherpesvirus 3, Oka. The format is functional, organism-based. The method in brief: (§1)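 VZV input was 20 PFU per HEL cell culture. Cultures were incubated with test compound for 5 days at 37 °C under 5% CO2, then fixed and stained. Viral plaque formation was counted against the untreated control to give the EC50.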
Background: Protection from cytopathic effect is a common read-out in antiviral testing.

Data set [2] concerns Human betaherpesvirus 5. Kind of data set: Antiviral activity against human cytomegalovirus Davis in HEL cells assessed as inhibition of viral cytopathicity. The note with it: Human betaherpesvirus 5, Davis. Type of data set: functional, organism-based. The method in brief:
(§2)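 Confluent HEL cell cultures were inoculated with 100 PFU of HCMV. After 2 h adsorption, residual virus was removed and cells were incubated with varying concentrations of test compound. Viral cytopathicity was scored when it reached completion in the untreated virus-infected controls, and the EC50 was taken from this read-out.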

A short description of data set [3]: Cytotoxicity against HEL cells assessed as reduction of growth after 3 days. The format is cell-based. The following applies: human. The method in brief: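 HEL cell suspensions were added to wells holding varying concentrations of test compound. Plates were incubated 3 days at 37 °C in a humidified CO2 incubator, and viable cells were counted with a Coulter Counter. CC50 is the concentration that reduced viable cell number by 50%.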

Data set [4] deals with Human betaherpesvirus 5. The data set is described as follows: Antiviral activity against human cytomegalovirus AD169 in HEL cells assessed as inhibition of viral cytopathicity. The following applies: Human betaherpesvirus 5, AD169, HEL. The format is functional, organism-based. The method in brief: as §2
Data set [5] deals with Human alphaherpesvirus 3. Kind of data set: Antiviral activity against thymidine kinase deficient Varicella-Zoster virus 07/1 in HEL cells assessed as inhibition of viral cytopathicity. Type of data set: functional, organism-based. The following applies: Human alphaherpesvirus 3, HEL. The method in brief: as §1
A short description of data set [6]: Cytotoxicity against HEL cells assessed as morphological alteration after 3 days. Type of data set: cell-based. The note with it: human. The method in brief: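 HEL cell cultures were examined by microscope. Cytotoxicity was recorded as the minimum cytotoxic concentration (MCC), meaning the lowest compound concentration that caused a detectable alteration of cell morphology.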

Values after ≈ are worked out from the molar mass of the structure shown.

In the case of `Cc1cc(-n2ccc3cccnc32)cn2c(CSCCc3ccccc3)cnc12`, the EC50 in the data set on Human alphaherpesvirus 3 [1] was greater than 4 µg/mL; in the data set on Human betaherpesvirus 5 [2] it was 1.4 µg/mL (≈ 3.51 µM); in the data set on Human betaherpesvirus 5 [4], 2 µg/mL (≈ 5.02 µM); in the data set with Human alphaherpesvirus 3 [5] it was greater than 4 µg/mL. In data set [3], the CC50 at 72 h was found to be 16 µg/mL (≈ 40.1 µM). For the same compound, in data set [6], the MCC at 72 h was determined as 20 µg/mL.
With `C=Cc1ccc(-c2cc(C)c3ncc(CSCCc4ccccc4)n3c2)cc1`, the EC50 with Human betaherpesvirus 5 [2] was 2.9 µg/mL (≈ 7.54 µM); in the data set with Human betaherpesvirus 5 [4], greater than 4 µg/mL. The CC50 at 72 h in data set [3] stood at 14 µg/mL (≈ 36.4 µM). The MCC at 72 h in data set [6] turned out to be 20 µg/mL.
As to `C=Cc1ccc(-c2cc(C)c3ncc(CSCc4ccccc4)n3c2)cc1`, the figures for the EC50 in the data set with Human betaherpesvirus 5 [2] and in the data set on Human betaherpesvirus 5 [4] were 30 µg/mL (≈ 81 µM) and greater than 100 µg/mL, respectively. Besides, the CC50 at 72 h in data set [3] is 59 µg/mL (≈ 159 µM). In addition, the MCC at 72 h in data set [6] is no less than 100 µg/mL.
Regarding `O=c1[nH]c(=O)n([C@H]2C[C@H](O)[C@@H](CO)O2)cc1/C=C/Br` [BRIVUDINE], the values for the EC50 in the data set with Human alphaherpesvirus 3 [1] and in the data set on Human alphaherpesvirus 3 [5] were 0.0037 µg/mL (≈ 0.0111 µM) and greater than 50 µg/mL, respectively. Moreover, the CC50 at 72 h in data set [3] is 122 µg/mL (≈ 366 µM). In data set [6], the MCC at 72 h came to 400 µg/mL.
As to `Cc1cc(Sc2ccc(O)cc2)c2ncc(CSCCc3ccccc3)n2c1`, the EC50 was 58 µg/mL (≈ 143 µM) in the data set with Human alphaherpesvirus 3 [1], 0.8 µg/mL (≈ 1.97 µM) in the data set with Human betaherpesvirus 5 [2], greater than 0.8 µg/mL in the data set with Human betaherpesvirus 5 [4] and 2.9 µg/mL (≈ 7.13 µM) with Human alphaherpesvirus 3 [5]. The CC50 at 72 h in data set [3] worked out at 79 µg/mL (≈ 194 µM). Also, the MCC at 72 h in data set [6] is greater than 100 µg/mL.
Consider `Cc1cc(Sc2ccc(Cl)cc2)c2ncc(CSCCc3ccccc3)n2c1`, for which the EC50 in the data set with Human alphaherpesvirus 3 [1], in the data set on Human betaherpesvirus 5 [2], in the data set with Human betaherpesvirus 5 [4] and in the data set with Human alphaherpesvirus 3 [5] was greater than 0.8 µg/mL in each case. In addition, the CC50 at 72 h in data set [3] was 100 µg/mL (≈ 235 µM). The MCC at 72 h in data set [6] stood at 4 µg/mL.
With `Cc1cc(C#N)cn2c(CSCCc3ccccc3)cnc12`, the EC50 was greater than 4 µg/mL in the data set with Human alphaherpesvirus 3 [1], 8.9 µg/mL (≈ 29 µM) in the data set with Human betaherpesvirus 5 [2], 8.9 µg/mL (≈ 29 µM) with Human betaherpesvirus 5 [4] and greater than 4 µg/mL in the data set with Human alphaherpesvirus 3 [5]. In addition, the CC50 at 72 h in data set [3] was 14 µg/mL (≈ 45.5 µM). Besides, the MCC at 72 h in data set [6] was found to be 20 µg/mL.
On to `Cc1cc(N2CCN(C)CC2)cn2c(CSCCc3ccccc3)cnc12`, for which the EC50 in the data set on Human alphaherpesvirus 3 [1] is greater than 4 µg/mL; with Human betaherpesvirus 5 [2], greater than 4 µg/mL; with Human betaherpesvirus 5 [4] it was greater than 20 µg/mL; in the data set on Human alphaherpesvirus 3 [5], greater than 4 µg/mL. Further, in data set [3], the CC50 at 72 h amounted to 32 µg/mL (≈ 84.1 µM). Further, the MCC at 72 h in data set [6] is 20 µg/mL.
For the compound `Cc1cc(-c2ccc(C=O)cc2)cn2c(CSCCc3ccccc3)cnc12`, the EC50 turned out to be 6 µg/mL (≈ 15.5 µM) with Human betaherpesvirus 5 [2] and 12.6 µg/mL (≈ 32.6 µM) with Human betaherpesvirus 5 [4]. For the same compound, in data set [3], the CC50 at 72 h came to 9.4 µg/mL (≈ 24.3 µM). In data set [6], the MCC at 72 h came out at 100 µg/mL.
For the compound `Cc1cc(-n2ccnc2)cn2c(CSCCc3ccccc3)cnc12`, the EC50 is 10.7 µg/mL (≈ 30.7 µM) in the data set on Human alphaherpesvirus 3 [1], 6.8 µg/mL (≈ 19.5 µM) in the data set on Human betaherpesvirus 5 [2], 8.9 µg/mL (≈ 25.5 µM) in the data set on Human betaherpesvirus 5 [4] and 11.4 µg/mL (≈ 32.7 µM) with Human alphaherpesvirus 3 [5]. Moreover, the CC50 at 72 h in data set [3] is 23 µg/mL (≈ 66 µM). Besides, the MCC at 72 h in data set [6] came out at 100 µg/mL.
Regarding `Cc1cc(-c2ccco2)cn2c(CSCCc3ccccc3)cnc12`, the EC50 in the data set on Human alphaherpesvirus 3 [1] was greater than 4 µg/mL; in the data set with Human betaherpesvirus 5 [2], greater than 0.8 µg/mL; with Human betaherpesvirus 5 [4] it was greater than 0.8 µg/mL; in the data set with Human alphaherpesvirus 3 [5], greater than 0.8 µg/mL. Besides, in data set [3], the CC50 at 72 h was 40 µg/mL (≈ 115 µM). Moreover, the MCC at 72 h in data set [6] is greater than 4 µg/mL.
For `Cc1cc(-n2cccc2)c2ncc(CSCc3ccccc3)n2c1`, the EC50 in the data set on Human alphaherpesvirus 3 [1] was determined as 2.2 µg/mL (≈ 6.6 µM); in the data set with Human betaherpesvirus 5 [2], 2.9 µg/mL (≈ 8.7 µM); with Human betaherpesvirus 5 [4] it was 6.3 µg/mL (≈ 18.9 µM); in the data set with Human alphaherpesvirus 3 [5], 1.8 µg/mL (≈ 5.4 µM). Also, in data set [3], the CC50 at 72 h was found to be 15 µg/mL (≈ 45 µM). Also, in data set [6], the MCC at 72 h is 100 µg/mL.
In the case of `Cc1cc(-n2cccc2)cn2c(CSCc3ccccc3)cnc12`, the EC50 in the data set on Human alphaherpesvirus 3 [1] is greater than 4 µg/mL; in the data set on Human betaherpesvirus 5 [2] it was 1.3 µg/mL (≈ 3.9 µM); with Human betaherpesvirus 5 [4] it was 1.6 µg/mL (≈ 4.8 µM); in the data set with Human alphaherpesvirus 3 [5], 2.1 µg/mL (≈ 6.3 µM). In addition, in data set [3], the CC50 at 72 h was 17 µg/mL (≈ 51 µM). In data set [6], the MCC at 72 h was 20 µg/mL.
Turning to `Cc1cc(-c2ccco2)c2ncc(CSCCc3ccccc3)n2c1`, the EC50 with Human alphaherpesvirus 3 [1] is 6.6 µg/mL (≈ 18.9 µM); in the data set with Human betaherpesvirus 5 [2], 2.7 µg/mL (≈ 7.75 µM); with Human betaherpesvirus 5 [4], 2.5 µg/mL (≈ 7.17 µM); in the data set with Human alphaherpesvirus 3 [5], 7.9 µg/mL (≈ 22.7 µM). Also, in data set [3], the CC50 at 72 h turned out to be 41 µg/mL (≈ 118 µM). Further, the MCC at 72 h in data set [6] was 100 µg/mL.
As for `Cc1cc(Sc2ccc(N)cc2)cn2c(CSCCc3ccccc3)cnc12`, the EC50 with Human alphaherpesvirus 3 [1] was greater than 4 µg/mL; with Human betaherpesvirus 5 [2], 1.8 µg/mL (≈ 4.44 µM); in the data set on Human betaherpesvirus 5 [4], 1.8 µg/mL (≈ 4.44 µM); in the data set with Human alphaherpesvirus 3 [5] it was 2.2 µg/mL (≈ 5.42 µM). In addition, the CC50 at 72 h in data set [3] stood at 23 µg/mL (≈ 56.7 µM). The MCC at 72 h in data set [6] amounted to 20 µg/mL.
Turning to `Nc1ccn(C[C@@H](CO)OCP(=O)(O)O)c(=O)n1` [CIDOFOVIR], the MCC at 72 h in data set [6] was no less than 100 µg/mL.
For `Nc1nc2c(ncn2COCCO)c(=O)[nH]1` [ACYCLOVIR], the EC50 in the data set with Human alphaherpesvirus 3 [1] turned out to be 0.24 µg/mL (≈ 1.07 µM); with Human alphaherpesvirus 3 [5] it was 13 µg/mL (≈ 57.7 µM). Moreover, the CC50 at 72 h in data set [3] turned out to be 137 µg/mL (≈ 608 µM). Also, in data set [6], the MCC at 72 h is greater than 400 µg/mL.

As usually defined, the EC50 is the midpoint of the concentration-response curve. The term CC50 denotes the concentration giving 50% cytotoxicity.
